The M2OR odorant receptor database

Biological target: T1, OR1A1 (Homo sapiens) (UniProt Q9P1Q5)
T1 sequence (whole entry): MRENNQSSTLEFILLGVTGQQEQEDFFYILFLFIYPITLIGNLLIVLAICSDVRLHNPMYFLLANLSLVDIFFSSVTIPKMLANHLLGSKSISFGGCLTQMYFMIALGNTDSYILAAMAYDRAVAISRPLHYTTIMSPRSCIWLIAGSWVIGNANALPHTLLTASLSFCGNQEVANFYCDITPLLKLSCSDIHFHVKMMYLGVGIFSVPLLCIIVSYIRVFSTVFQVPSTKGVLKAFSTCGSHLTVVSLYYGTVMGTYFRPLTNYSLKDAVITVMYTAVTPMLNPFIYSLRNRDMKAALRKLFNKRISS
Settings: stereoisomer not certain
Outline: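 Each receptor–molecule pair is labelled responsive or non-responsive (inactive) according to whether the original authors judged the measured signal statistically different from baseline. The data were taken from the main text and supplementary material of published papers and checked for typos and inconsistencies. Assay methods differed by source, with transient luciferase assays in mammalian cell lines being common.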
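Note: active if original authors judged signal statistically different from baseline.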

| SMILES | odorant receptor agonist call |
| --- | --- |
| CCCC1CCCC(=O)O1 (stereo not drawn) | inactive |
| c1ccccc1 | inactive |
| CC(C)=CCCC(C)CC=O (stereo not drawn) | active |
